# From the M2OR odorant receptor database
# Where a chain is given by its changes, count along the chain named.
# Assays:
# Conditions in all cases: stereoisomer not certain
# OR3A1 (Homo sapiens) = molecular target: T1, OR3A1 (Homo sapiens) (UniProt P47881)
# T1 sequence (whole entry): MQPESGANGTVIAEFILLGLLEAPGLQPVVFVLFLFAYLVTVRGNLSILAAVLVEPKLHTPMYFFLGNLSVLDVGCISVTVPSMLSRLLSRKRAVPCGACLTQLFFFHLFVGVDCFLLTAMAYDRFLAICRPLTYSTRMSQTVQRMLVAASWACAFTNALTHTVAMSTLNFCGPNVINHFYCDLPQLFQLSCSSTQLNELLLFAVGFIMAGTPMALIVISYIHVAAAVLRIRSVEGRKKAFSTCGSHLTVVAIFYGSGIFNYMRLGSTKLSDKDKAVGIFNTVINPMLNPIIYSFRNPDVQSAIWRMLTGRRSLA
# Procedure, shortened: (§1)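 Whether a receptor–molecule pair is responsive (active) rests on the original authors' judgment that its measured signal was statistically different from baseline. Pairs without that judgment are non-responsive (inactive). Sources used varied assay methods, commonly transient luciferase assays in mammalian cell lines.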
# OR3A1 [1] = tested on: OR3A1
# Procedure, shortened: as §1
# Target sequence in this assay (as listed by the source): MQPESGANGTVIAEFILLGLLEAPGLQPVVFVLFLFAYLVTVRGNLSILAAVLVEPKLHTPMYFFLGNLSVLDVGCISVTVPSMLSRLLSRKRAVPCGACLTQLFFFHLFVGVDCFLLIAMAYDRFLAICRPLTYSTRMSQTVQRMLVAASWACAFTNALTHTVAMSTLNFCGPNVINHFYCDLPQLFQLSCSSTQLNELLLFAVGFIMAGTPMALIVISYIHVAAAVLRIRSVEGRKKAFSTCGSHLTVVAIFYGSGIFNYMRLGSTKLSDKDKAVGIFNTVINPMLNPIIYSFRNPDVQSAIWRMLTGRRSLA
# OR3A1 [2] = tested on: OR3A1; remark: listed apart in the source
# Procedure, shortened: as §1
# Target sequence in this assay (as listed by the source): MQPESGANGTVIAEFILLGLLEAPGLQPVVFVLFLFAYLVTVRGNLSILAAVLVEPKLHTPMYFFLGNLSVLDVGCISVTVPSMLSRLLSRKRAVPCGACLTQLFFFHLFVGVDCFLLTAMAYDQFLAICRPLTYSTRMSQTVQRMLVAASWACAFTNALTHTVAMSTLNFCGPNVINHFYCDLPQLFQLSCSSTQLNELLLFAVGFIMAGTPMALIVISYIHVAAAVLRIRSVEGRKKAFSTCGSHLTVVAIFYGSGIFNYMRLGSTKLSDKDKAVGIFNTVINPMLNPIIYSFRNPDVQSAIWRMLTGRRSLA
# OR2W1 (Homo sapiens) = molecular target: T2, OR2W1 (Homo sapiens) (UniProt Q9Y3N9)
# T2 sequence (whole entry): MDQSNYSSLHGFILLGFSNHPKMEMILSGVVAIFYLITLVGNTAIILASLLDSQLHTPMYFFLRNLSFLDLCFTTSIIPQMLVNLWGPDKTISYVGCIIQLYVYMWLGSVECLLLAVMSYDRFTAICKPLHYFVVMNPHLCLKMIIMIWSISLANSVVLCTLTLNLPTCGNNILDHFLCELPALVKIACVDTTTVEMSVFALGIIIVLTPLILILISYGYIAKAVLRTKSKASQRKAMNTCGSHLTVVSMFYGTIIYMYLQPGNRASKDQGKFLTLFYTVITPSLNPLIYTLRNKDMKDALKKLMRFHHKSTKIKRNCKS
# Procedure, shortened: as §1
# OR2W1 [3] = tested on: T3, OR2W1
# T3 sequence (whole entry): T2 sequence (whole entry) with D296N
# Procedure, shortened: as §1
# OR2W1 [4] = tested on: T4, OR2W1; remark: listed apart in the source
# T4 sequence (whole entry): T2 sequence (whole entry) with M81V
# Procedure, shortened: as §1
# OR2W3 (Homo sapiens) = molecular target: T5, OR2W3 (Homo sapiens) (UniProt Q7Z3T1)
# T5 sequence (whole entry): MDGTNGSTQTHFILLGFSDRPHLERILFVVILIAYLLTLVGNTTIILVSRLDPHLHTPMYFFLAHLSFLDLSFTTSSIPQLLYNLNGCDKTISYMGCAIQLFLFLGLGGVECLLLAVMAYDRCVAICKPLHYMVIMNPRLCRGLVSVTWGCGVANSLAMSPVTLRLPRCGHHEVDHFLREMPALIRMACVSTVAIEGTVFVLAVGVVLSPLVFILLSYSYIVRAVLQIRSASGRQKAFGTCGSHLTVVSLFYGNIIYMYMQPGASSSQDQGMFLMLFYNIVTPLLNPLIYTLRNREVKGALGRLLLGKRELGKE
# Procedure, shortened: as §1
# OR2T7 = tested on: OR2T7
# OR2T7, sequence (as listed by the source): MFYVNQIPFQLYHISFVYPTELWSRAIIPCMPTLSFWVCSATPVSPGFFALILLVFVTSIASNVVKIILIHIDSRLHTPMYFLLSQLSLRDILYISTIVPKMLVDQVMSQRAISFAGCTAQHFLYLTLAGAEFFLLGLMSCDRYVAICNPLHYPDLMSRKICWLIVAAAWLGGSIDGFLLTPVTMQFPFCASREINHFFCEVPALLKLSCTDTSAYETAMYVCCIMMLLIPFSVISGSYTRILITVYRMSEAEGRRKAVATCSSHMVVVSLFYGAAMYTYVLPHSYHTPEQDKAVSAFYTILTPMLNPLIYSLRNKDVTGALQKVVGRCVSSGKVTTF
# Procedure, shortened: as §1
# OR2T8 (Homo sapiens) = OR2T8 (Homo sapiens) (UniProt A6NH00)
# OR2T8 (Homo sapiens), sequence (A6NH00 whole entry): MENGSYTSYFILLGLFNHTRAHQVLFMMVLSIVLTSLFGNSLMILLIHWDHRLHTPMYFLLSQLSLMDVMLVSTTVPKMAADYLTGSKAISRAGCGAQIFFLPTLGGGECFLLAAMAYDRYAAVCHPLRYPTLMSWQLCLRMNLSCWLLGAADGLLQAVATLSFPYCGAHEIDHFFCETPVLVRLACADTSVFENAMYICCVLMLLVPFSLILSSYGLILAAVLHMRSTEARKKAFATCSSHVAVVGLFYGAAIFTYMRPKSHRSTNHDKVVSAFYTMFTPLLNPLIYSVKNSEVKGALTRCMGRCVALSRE
# Procedure, shortened: as §1
# OR2V1 (Homo sapiens) = OR2V1 (Homo sapiens) (UniProt Q8NHB1)
# OR2V1 (Homo sapiens), sequence (Q8NHB1 whole entry): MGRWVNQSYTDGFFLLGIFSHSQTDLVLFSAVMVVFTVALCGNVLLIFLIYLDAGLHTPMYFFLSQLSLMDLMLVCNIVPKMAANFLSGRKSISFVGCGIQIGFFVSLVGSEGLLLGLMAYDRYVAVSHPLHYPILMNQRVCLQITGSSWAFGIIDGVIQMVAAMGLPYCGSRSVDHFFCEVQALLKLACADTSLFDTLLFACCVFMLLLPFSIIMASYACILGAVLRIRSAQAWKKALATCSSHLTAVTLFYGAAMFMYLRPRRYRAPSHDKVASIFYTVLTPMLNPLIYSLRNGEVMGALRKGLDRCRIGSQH
# Procedure, shortened: as §1
# OR2V2 (Homo sapiens) = OR2V2 (Homo sapiens) (UniProt Q96R30)
# OR2V2 (Homo sapiens), sequence (Q96R30 whole entry): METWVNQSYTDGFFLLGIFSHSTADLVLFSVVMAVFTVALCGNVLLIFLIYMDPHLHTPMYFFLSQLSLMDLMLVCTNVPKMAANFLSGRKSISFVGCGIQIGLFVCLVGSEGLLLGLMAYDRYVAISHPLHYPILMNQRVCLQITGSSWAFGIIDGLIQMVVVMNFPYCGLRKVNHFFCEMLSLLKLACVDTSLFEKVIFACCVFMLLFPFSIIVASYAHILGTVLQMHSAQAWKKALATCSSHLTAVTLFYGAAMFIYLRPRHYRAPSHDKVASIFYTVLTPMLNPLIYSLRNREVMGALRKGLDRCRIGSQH
# Procedure, shortened: as §1
# OR2W1 G96V = tested on: OR2W1 G96V
# OR2W1 G96V, sequence (as listed by the source, stated change not applied): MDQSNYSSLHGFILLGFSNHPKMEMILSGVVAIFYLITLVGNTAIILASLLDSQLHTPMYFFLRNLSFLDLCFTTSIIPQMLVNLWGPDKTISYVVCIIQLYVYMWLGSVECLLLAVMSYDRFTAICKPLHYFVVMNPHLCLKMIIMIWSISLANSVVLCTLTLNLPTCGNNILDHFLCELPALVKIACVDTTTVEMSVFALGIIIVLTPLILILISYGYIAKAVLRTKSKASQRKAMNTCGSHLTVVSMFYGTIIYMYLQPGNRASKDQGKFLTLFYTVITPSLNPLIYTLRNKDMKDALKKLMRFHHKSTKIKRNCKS
# Procedure, shortened: as §1
# OR2W5P (Homo sapiens) = OR2W5P (Homo sapiens) (UniProt A6NFC9)
# OR2W5P (Homo sapiens), sequence (A6NFC9 whole entry): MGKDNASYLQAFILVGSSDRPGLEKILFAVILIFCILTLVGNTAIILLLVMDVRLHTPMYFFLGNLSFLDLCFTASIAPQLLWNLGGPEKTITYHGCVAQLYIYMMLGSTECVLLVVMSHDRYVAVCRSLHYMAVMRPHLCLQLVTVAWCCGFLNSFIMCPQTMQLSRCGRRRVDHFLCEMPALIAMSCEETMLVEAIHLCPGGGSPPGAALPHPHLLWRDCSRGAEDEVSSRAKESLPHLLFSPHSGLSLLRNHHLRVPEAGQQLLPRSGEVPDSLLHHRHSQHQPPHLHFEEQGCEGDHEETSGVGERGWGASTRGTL
# Procedure, shortened: as §1
# OR2Y1 (Homo sapiens) = OR2Y1 (Homo sapiens) (UniProt Q8NGV0)
# OR2Y1 (Homo sapiens), sequence (Q8NGV0 whole entry): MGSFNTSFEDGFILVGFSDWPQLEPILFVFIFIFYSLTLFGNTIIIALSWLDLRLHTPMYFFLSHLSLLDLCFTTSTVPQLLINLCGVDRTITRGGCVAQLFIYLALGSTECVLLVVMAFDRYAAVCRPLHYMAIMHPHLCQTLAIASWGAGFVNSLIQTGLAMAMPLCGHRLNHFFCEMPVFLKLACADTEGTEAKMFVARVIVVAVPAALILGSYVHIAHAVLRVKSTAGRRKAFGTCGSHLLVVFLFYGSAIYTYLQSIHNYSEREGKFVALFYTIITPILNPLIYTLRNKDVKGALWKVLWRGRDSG
# Procedure, shortened: as §1
# OR2Y1 = tested on: OR2Y1
# OR2Y1, sequence (as listed by the source): as the sequence (Q8NGV0 whole entry) above, with V200L counted along it
# Procedure, shortened: as §1
# OR2Z1 (Homo sapiens) = OR2Z1 (Homo sapiens) (UniProt Q8NG97)
# OR2Z1 (Homo sapiens), sequence (Q8NG97 whole entry): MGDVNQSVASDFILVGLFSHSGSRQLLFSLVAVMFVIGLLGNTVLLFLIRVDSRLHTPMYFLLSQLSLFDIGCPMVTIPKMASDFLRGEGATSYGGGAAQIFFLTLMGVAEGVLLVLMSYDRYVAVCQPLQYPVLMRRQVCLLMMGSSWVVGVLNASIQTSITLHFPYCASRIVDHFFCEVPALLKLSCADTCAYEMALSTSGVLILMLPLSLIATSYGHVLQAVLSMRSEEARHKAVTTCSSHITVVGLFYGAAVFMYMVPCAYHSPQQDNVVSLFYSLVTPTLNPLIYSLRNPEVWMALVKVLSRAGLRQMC
# Procedure, shortened: as §1
# OR3A2 (Homo sapiens) = OR3A2 (Homo sapiens) (UniProt P47893)
# OR3A2 (Homo sapiens), sequence (P47893 whole entry): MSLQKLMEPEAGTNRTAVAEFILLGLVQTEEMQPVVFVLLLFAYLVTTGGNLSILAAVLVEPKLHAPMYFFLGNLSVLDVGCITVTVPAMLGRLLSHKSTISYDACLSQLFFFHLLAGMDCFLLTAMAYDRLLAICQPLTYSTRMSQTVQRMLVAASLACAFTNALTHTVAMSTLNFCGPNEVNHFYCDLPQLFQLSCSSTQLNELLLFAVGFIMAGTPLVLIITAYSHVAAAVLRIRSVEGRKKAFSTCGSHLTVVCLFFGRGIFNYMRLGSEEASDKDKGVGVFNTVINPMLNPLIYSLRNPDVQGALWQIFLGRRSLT
# Procedure, shortened: as §1
# OR3A2 R317K = tested on: OR3A2 R317K
# OR3A2 R317K, sequence (as listed by the source, stated change not applied): as the sequence (P47893 whole entry) above, with R317K counted along it
# Procedure, shortened: as §1
# OR3A3 (Homo sapiens) = OR3A3 (Homo sapiens) (UniProt P47888)
# OR3A3 (Homo sapiens), sequence (P47888 whole entry): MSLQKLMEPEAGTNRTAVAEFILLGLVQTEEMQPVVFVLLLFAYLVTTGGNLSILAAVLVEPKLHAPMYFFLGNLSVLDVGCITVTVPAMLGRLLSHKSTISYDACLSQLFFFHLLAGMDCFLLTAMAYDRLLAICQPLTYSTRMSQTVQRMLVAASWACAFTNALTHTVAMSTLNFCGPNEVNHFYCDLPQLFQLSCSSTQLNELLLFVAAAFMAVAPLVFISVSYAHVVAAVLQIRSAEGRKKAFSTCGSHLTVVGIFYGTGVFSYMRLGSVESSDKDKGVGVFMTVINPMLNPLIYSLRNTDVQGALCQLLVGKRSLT
# Procedure, shortened: as §1
# OR3A3 T48I L132F = tested on: OR3A3 T48I L132F
# Procedure, shortened: as §1
# 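Also: active if original authors judged signal statistically different from baseline.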
smiles,measurement,setting,value
CC(C=O)Cc1ccc2c(c1)OCO2 (stereo not drawn),odorant receptor agonist call,OR3A1 (Homo sapiens),active
same,odorant receptor agonist call,OR3A1 [1],inactive
same,odorant receptor agonist call,OR3A1 [2],inactive
Cc1ccccc1O,odorant receptor agonist call,OR2W1 (Homo sapiens),inactive
SCc1ccco1,odorant receptor agonist call,OR2W1 (Homo sapiens),active
same,odorant receptor agonist call,OR2W1 [3],active
same,odorant receptor agonist call,OR2W1 [4],active
C=CCc1ccc2c(c1)OCO2,odorant receptor agonist call,OR3A1 (Homo sapiens),inactive
Cc1ccc(O)c(C)c1,odorant receptor agonist call,OR2W1 (Homo sapiens),inactive
CC(=O)C=Cc1ccc2c(c1)OCO2,odorant receptor agonist call,OR3A1 (Homo sapiens),active
O=Cc1ccco1,odorant receptor agonist call,OR2W1 (Homo sapiens),inactive
C=CCSSCC=C,odorant receptor agonist call,OR2W1 (Homo sapiens),inactive
same,odorant receptor agonist call,OR2W1 [3],active
same,odorant receptor agonist call,OR2W1 [4],active
C=CCc1ccc(OC)cc1,odorant receptor agonist call,OR2W1 (Homo sapiens),active
same,odorant receptor agonist call,OR2W1 [3],active
same,odorant receptor agonist call,OR2W1 [4],active
CCOC(=O)Cc1ccccc1,odorant receptor agonist call,OR2W1 (Homo sapiens),active
same,odorant receptor agonist call,OR2W1 [3],active
same,odorant receptor agonist call,OR2W1 [4],active
C=CCc1ccccc1,odorant receptor agonist call,OR2W1 (Homo sapiens),inactive
Cc1cccc(C)c1,odorant receptor agonist call,OR2W3 (Homo sapiens),inactive
C=CCOC(=O)Cc1ccccc1,odorant receptor agonist call,OR2T7,inactive
same,odorant receptor agonist call,OR2T8 (Homo sapiens),inactive
same,odorant receptor agonist call,OR2V1 (Homo sapiens),inactive
same,odorant receptor agonist call,OR2V2 (Homo sapiens),inactive
same,odorant receptor agonist call,OR2W1 (Homo sapiens),active
same,odorant receptor agonist call,OR2W1 G96V,inactive
same,odorant receptor agonist call,OR2W3 (Homo sapiens),inactive
same,odorant receptor agonist call,OR2W5P (Homo sapiens),inactive
same,odorant receptor agonist call,OR2Y1 (Homo sapiens),inactive
same,odorant receptor agonist call,OR2Y1,inactive
same,odorant receptor agonist call,OR2Z1 (Homo sapiens),inactive
same,odorant receptor agonist call,OR3A1 (Homo sapiens),inactive
same,odorant receptor agonist call,OR3A1 [2],inactive
same,odorant receptor agonist call,OR3A2 (Homo sapiens),inactive
same,odorant receptor agonist call,OR3A2 R317K,inactive
same,odorant receptor agonist call,OR3A3 (Homo sapiens),inactive
same,odorant receptor agonist call,OR3A3 T48I L132F,inactive
O=Cc1ccc2c(c1)OCO2,odorant receptor agonist call,OR2W1 (Homo sapiens),active
same,odorant receptor agonist call,OR2W1 [3],active
same,odorant receptor agonist call,OR2W1 [4],active
same,odorant receptor agonist call,OR3A1 (Homo sapiens),inactive
OCc1ccco1,odorant receptor agonist call,OR2W1 (Homo sapiens),active
same,odorant receptor agonist call,OR2W1 [3],active
same,odorant receptor agonist call,OR2W1 [4],inactive
CCC1CCC(=O)O1 (stereo not drawn),odorant receptor agonist call,OR2W1 (Homo sapiens),inactive
NCC(=O)c1ccccc1,odorant receptor agonist call,OR2W1 (Homo sapiens),inactive
O=C(O)Cc1ccccc1,odorant receptor agonist call,OR2W1 (Homo sapiens),inactive
Cc1c([N+](=O)[O-])c(C)c([N+](=O)[O-])c(C(C)(C)C)c1[N+](=O)[O-],odorant receptor agonist call,OR2T8 (Homo sapiens),inactive
same,odorant receptor agonist call,OR2V1 (Homo sapiens),inactive
same,odorant receptor agonist call,OR2V2 (Homo sapiens),inactive
same,odorant receptor agonist call,OR2W1 (Homo sapiens),inactive
same,odorant receptor agonist call,OR2W3 (Homo sapiens),inactive
same,odorant receptor agonist call,OR2Y1 (Homo sapiens),inactive
same,odorant receptor agonist call,OR2Z1 (Homo sapiens),inactive
same,odorant receptor agonist call,OR3A1 (Homo sapiens),inactive
same,odorant receptor agonist call,OR3A2 (Homo sapiens),inactive
same,odorant receptor agonist call,OR3A3 (Homo sapiens),inactive
O=c1cc(O)c2ccccc2o1,odorant receptor agonist call,OR2W1 (Homo sapiens),inactive
CSSC,odorant receptor agonist call,OR2W1 (Homo sapiens),inactive
COc1ccc(C=O)cc1,odorant receptor agonist call,OR2W1 (Homo sapiens),active
same,odorant receptor agonist call,OR2W1 [3],active
same,odorant receptor agonist call,OR2W1 [4],active
same,odorant receptor agonist call,OR2W3 (Homo sapiens),inactive
SCc1ccccc1,odorant receptor agonist call,OR2W1 (Homo sapiens),active
same,odorant receptor agonist call,OR2W1 [3],active
same,odorant receptor agonist call,OR2W1 [4],active
